Results as given in ChEMBL document CHEMBL3813634, “Antileishmanial and Cytotoxic Activity of Some Highly Oxidized Abietane Diterpenoids from the Bald Cypress, Taxodium distichum” (J Nat Prod, 2016).

How the values were obtained:
[1] = system: Leishmania donovani; assay: Antileishmanial activity against Leishmania donovani LV82 promastigotes expressing red fluorescent protein after 72 hrs by flow cytometric analysis; assay type: functional, organism-based; conditions: LV82, 72 h
[2] = system: Leishmania amazonensis; assay: Antileishmanial activity against transgenic Leishmania amazonensis amastigotes infected in CD-1 mouse peritoneal macrophages assessed as beta-lactamase activity after 72 hrs by nitrocefin dye-based spectrophotometric analysis; assay type: functional, organism-based
Procedure, shortened: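 Beta-lactamase-expressing promastigotes grown in RPMI 1640 GlutaMAX with HEPES, adenosine, folate, RPMI vitamins, 10% heat-inactivated FBS (pH 6.9); added 5:1 to CD-1 mouse peritoneal macrophages (1 × 10⁵ cells/well) for 24 h at 34 °C, washed twice with HBSS, then exposed to test concentrations for 72 h at 34 °C.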

[3] = system: HT-29; assay: Cytotoxicity against human HT-29 cells after 72 hrs by SRB assay; assay type: cell-based; conditions: HT-29, 72 h
Procedure, shortened: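 HT-29 cells, 9500 per well, exposed to a range of concentrations in triplicate for 72 h; 10% DMSO in water as carrier/negative control, paclitaxel positive control.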

[4] = Selectivity index, ratio of IC50 for human HT-29 cells to IC50 for Leishmania donovani LV82 promastigotes expressing red fluorescent protein; assay type: toxicity, cell-based; conditions: read-out: Ratio IC50
Procedure, shortened: (§1)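 Selectivity index calculated as HT-29 cytotoxicity IC50 divided by antileishmanial IC50.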

[5] = Selectivity index, ratio of IC50 for human HT-29 cells to IC50 for Leishmania amazonensis amastigotes; assay type: toxicity, cell-based; conditions: HT-29 cells versus Leishmania amazonensis amastigotes, read-out: Ratio IC50; procedure, shortened: as §1

CC(C)c1cc(C=O)c([C@@]2(C)CCCC(C)(C)[C@@H]2C=O)cc1O
IC50 [1]: > 10 µg/mL | IC50 [2]: > 10 µg/mL

CC(C)C1=C(O)C(=O)C2=C(C1=O)[C@@H](O)C[C@H]1C(C)(C)CCC[C@]21C
IC50 [1]: > 10 µg/mL | IC50 [2]: > 10 µg/mL

Cc1ccc2c3c1CCCC(C)(C)[C@@]3(O)C(=O)C(C(C)C)=C2
IC50 [1]: > 10 µg/mL | IC50 [2]: > 10 µg/mL

Cc1ccc2cc(C(C)C)c(O)c3c2c1CCCC(C)(C)O3
IC50 [1]: > 10 µg/mL | IC50 [2]: > 10 µg/mL

CC(C)c1cc2c(cc1O)[C@@]1(C)CCCC(C)(C)[C@@H]1[C@@H](O)C2=O
IC50 [3]: 36 µM | IC50 [1]: 24.6 µM | selectivity ratio [4]: 1.5 | IC50 [2]: 17.1 µM | selectivity ratio [5]: 2.1

COCC(=O)[C@H]1C(C)(C)CCC[C@]1(C)C1=C(O)C(=O)C(C(C)C)=CC1=O
IC50 [3]: 4.4 µM | IC50 [1]: 6.9 µM | selectivity ratio [4]: 0.6 | IC50 [2]: 1.4 µM | selectivity ratio [5]: 3.2

CC(C)c1cc2c(cc1O)[C@@]1(C)CCCC(C)(C)C1=C(O)C2=O
IC50 [1]: > 10 µg/mL | IC50 [2]: > 10 µg/mL

CO[C@@H]1C[C@H]2C(C)(C)CCC[C@]2(C)C2=C1C(=O)C(C(C)C)=C(O)C2=O
IC50 [1]: > 10 µg/mL | IC50 [2]: > 10 µg/mL

Cc1ccc2c3c1CCCC(C)(C)C3C(=O)C(C(C)C)=C2 (racemic)
IC50 [1]: > 10 µg/mL | IC50 [2]: > 10 µg/mL

CC(C)c1cc2c(c(O)c1O)[C@@]1(C)CCCC(C)(C)C1=C(O)C2=O [14-DEOXYCOLEON U]
IC50 [3]: 13.3 µM | IC50 [1]: > 60 µM | selectivity ratio [4]: < 0.27 | IC50 [2]: 13 µM | selectivity ratio [5]: 1

C[C@@H]1[C@H](O)[C@@H](C)/C=C/C=C/C=C/C=C/C=C/C=C/C=C/[C@H](O[C@@H]2O[C@H](C)[C@@H](O)[C@H](N)[C@@H]2O)C[C@@H]2O[C@](O)(C[C@@H](O)C[C@@H](O)[C@H](O)CC[C@@H](O)C[C@@H](O)CC(=O)O[C@H]1C)C[C@H](O)[C@H]2C(=O)O [AMPHOTERICIN B]
IC50 [2]: 0.086 µM

CC(C)c1cc2c(cc1O)[C@@]1(C)CCCC(C)(C)[C@@H]1CC2 [FERRUGINOL]
IC50 [3]: 39.4 µM | IC50 [1]: 45.7 µM | selectivity ratio [4]: 0.9 | IC50 [2]: 15.4 µM | selectivity ratio [5]: 2.5

CC(C)C1=C(O)C(=O)C2=C(C1=O)[C@H](O)C[C@H]1C(C)(C)CCC[C@]21C [HORMINONE]
IC50 [1]: > 10 µg/mL | IC50 [2]: > 10 µg/mL

CC(C)C1=C(O)C(=O)C2=C(CC[C@H]3C(C)(C)CCC[C@]23C)C1=O [ROYLEANONE]
IC50 [1]: > 10 µg/mL | IC50 [2]: > 10 µg/mL

CC(C)c1cc2c(cc1O)[C@@]1(C)CCCC(C)(C)[C@@H]1CC2=O [SUGIOL]
IC50 [1]: > 10 µg/mL | IC50 [2]: > 10 µg/mL

CC(C)C1=CC2=CC(=O)[C@H]3C(C)(C)CCC[C@]3(C)C2=C(O)C1=O [TAXODIONE]
IC50 [3]: 2.5 µM | IC50 [1]: 1.6 µM | selectivity ratio [4]: 1.6 | IC50 [2]: 14.3 µM | selectivity ratio [5]: 0.2
